Test system: MS2 coat protein
Experiment: apparent Kd, MS2 coat protein; higher = weaker binding; RNA-MaP array; FMN 200 µM where present
Outline: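 Two titrations, one without ligand and one with constant ligand, were run with SNAP-549-labelled MS2 coat protein from 0.7 or 1.5 nM, doubling to 3 µM. The targets were designs transcribed by stalled E. coli RNA polymerase on Illumina sequencing-chip clusters, in 100 mM Tris-HCl pH 7.5, 80 mM KCl, 4 mM MgCl2, BSA, DTT, yeast tRNA and Tween-20. The apparent Kd is the median of filtered per-cluster binding-curve fits, with green signal normalised to red-channel RNA signal and control-cluster median Fmax.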

[1] = designed as: OFF switch for flavin mononucleotide, no ligand
[2] = ligand present: flavin mononucleotide, designed as: OFF switch for flavin mononucleotide
[3] = designed as: ON switch for flavin mononucleotide, no ligand
[4] = ligand present: flavin mononucleotide, designed as: ON switch for flavin mononucleotide

Sequence	apparent Kd [1] [nM]	apparent Kd [2] [nM]	apparent Kd [3] [nM]	apparent Kd [4] [nM]
AUGCUAUACGAAGGAUAUGGUUACAUGAGGAUCACCCAUGUUAUGAUUGGGUACAUGAAAAGGUUCCAGAAGGUCGUAUAGCUA	1210	736		
GGUCCGUAACAGAAGGCCGUAACUGGCGGUGGCGGAGGAUAUGUGGGCGGCCCUUGACAACAUGAGGAUCACCCAUGUAUGUAA			41.3	113
AUUAUUUAAGUCAGGAUAUCGUAUUUAUUUAAAUACGAGAAGGGACAUGAGGAUCACCCAUGUAAUAAAUUUUU	16.9	22.9		
AUCUUGCGAGGAUAUACUUACUUUUUUUUAUUUGGUUGCGAACAUGAGGAUCACCCAUGUAGAAGGUGCAUAAC	26	24.1		
UAGAUCAAUACAGGAUAUGGUGACGCACAUGAGGAUCACCCAUGUCCGCAGCGUGCUCAGCACGCCCAGAAGGGUAUUGAUUCG			786	80.1
UCAUAUAAACAAGGAUAUCAAUUAUUUACACAUCCUACAUGAGGAUCACCCAUGUUUUAAUAUUUUGAGAAGGUGUAAUGUCGG			24	29.9
CGAUGACACAGUCAUCCAAUACGAACAUGAGGAUCACCCAUGUAGGAUAUGCUACUCAAAGAGUAGCAGAAGGACAUGUGCCUU	38.4	159		
UGAACUUCAGAGAAGGUCGAAUCACAACGGUUCGAAGGAUAUCUGGAAACAUGAGGAUCACCCAUGUAACCGGGUGGAUGUCCU	56.2	242		
UCGCUGCGAGGAUAUACAUGAGGAUCACCCAUGUACGGGUCCGGGUCUUUGUCGAUUGGUAGAAGGCGCAGUGA	61.1	397		
UGGUACUAGGGAGGAUAUGGGAAUAUACAUGAGGAUCACCCAUGUUUAAGAAUGCCGAGAGGCAACUAGAAGGCCCUAGUACCU			11.1	4.85
AUGUUGAGCAGUGUAUUAAGAUCACAUGAGGAUCACCCAUGUAGAAGGCACGAGCUGAUCGCUCGUGAGGAUAUACAUCACUGC	10.3	110		
UCAUGUUUAGAGGAUAUGAUUACUUUUGAGUAAUCAGAAGGCUAGACAUGAGGAUCACCCAUGUCAUAACAUGA	90	112		
GGCAAUAACGAGGAUAUCGUAUCGGAAACGAUACGAGAAGGUGUAACAUGAGGAUCACCCAUGUUCCUCAAGCC	37.9	37.2		
AAUUUAAUACAUGAGGAUCACCCAUGUAAAUUAAUUAAGAUCAAGGAUAUCAGCUCGAAUAGAGCUGAGAAGGUGAUCACAUGU			351	86.5
AGAGUGUGAGGAUAUAUGGUGAAGAUGAAGGGAUAGAAGGAGUAGAAGGUACAUGAGGAUCACCCAUGUUAGGA	25.2	25.7		
AUAGAAGACUAGAAGGAGGUUUAAUAAUAUUGUCGAGGUAUUGUUGAAUUUAGGAUAUGGGACAUGAGGAUCACCCAUGUUUUG			24	16.2
AUAUAUCAUACAGGAUAUACAUGAGGAUCACCCAUGUGUUCUCCAUAAUUGACACCAAUUAUGCUGUAGAAGGGUAUGAUAUAU	22.3	151		
CCCGUGUGUUAAGGAUAUGGCAGGCGCGUUGAACCAGAAGGUAGCACAUGAGGAUCACCCAUGUGAAUGCUCACGAAUCGAGCG	31.3	26.8		
UUCAUCGAUGAAGGAUAUCUAUGUCCAACAUGAGGAUCACCCAUGUUGAGGAUUACCUAUGUGUAGGAGAAGGUCAAUAUAACU			7.02	6.28
ACAUGAGGAUCACCCAUGUUAUUUGGGAAUUAAUUUAUUUGUAGAAGGAUGUUUUCUUGUUAGUCAUAGGAUAUACUAUUAAAU	40.7	34.4		

— the EternaBench riboswitch data
